Common to all, as to assay type: functional, cell-based
In one assay the test system is CCRF-CEM. The experiment in a line: Concentration required to reduce proliferation of CD4+ human acuteT-lymphoblastic leukemia (CCRF-CEM) cell line by 50% as determined by the MTT method. The method in brief: (§1)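 Leukemia/lymphoma cells grown in RPMI 1640 with 10% FCS, 37 °C, humidified 5% CO2. Compounds were dissolved in DMSO (200 μM initial) and serially diluted in medium. Exponentially growing cells were resuspended at 1×10^5 cells/mL with the drug dilutions. Viability was read by MTT after 96 h at 37 °C. Growth was taken as % of untreated controls, and IC50 came from linear regression. Values are the mean of three independent determinations.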
A general note: Tetrazolium assays rely on reduction of a dye to a coloured formazan, in cell work by metabolically active cells.

For another assay, the system named is HepG2. The experiment in a line: Concentration required to reduce proliferation of human hepatocellular carcinoma (HepG-2) cell line by 50% as determined by the MTT method. The procedure, abridged:
(§2)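 Solid-tumour-derived cells (and fibroblasts) were seeded in exponential growth at 5×10^4 cells/mL and allowed to adhere for 16 h before serial drug dilutions were added (DMSO stock 200 μM, diluted in medium). MTT viability was read 4 days later. Untreated controls went through at least three rounds of multiplication. IC50 came from linear regression of % growth versus untreated control, mean of three independent determinations.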

The next assay has as its system DU-145. The experiment in a line: Concentration required to reduce proliferation of human prostate carcinoma (DU-145) cell line by 50% as determined by the MTT method. The procedure, abridged:
as §2

The next assay concerns SK-MES-1. The experiment in a line: Concentration required to reduce proliferation of human lung squamous carcinoma (SKMES-1) cell line by 50% as determined by the MTT method. The method in brief: as §2
Another assay has as its system MT4. In words: Concentration required to reduce proliferation of CD4+ human acute T-lymphoblastic leukemia (MT-4) cell line by 50% as determined by the MTT method. The method in brief:
as §1

For a further assay, the system named is CCRF-SB. The experiment in a line: Concentration required to reduce proliferation of human acute B-lymphoblastic (CCRF-SB) cell line by 50% as determined by the MTT method. The method in brief:
as §1

The test system of another assay is WIL2-NS. The experiment in a line: Concentration required to reduce proliferation of human splenic B-lymphoblastoid (Wil2-NS) cell line by 50% as determined by the MTT method. The procedure, abridged:
as §1

Another assay relates to SK-MEL-28. The experiment in a line: Concentration required to reduce proliferation of human melanoma (SKMEL-28) cell line by 50% as determined by the MTT method. The method in brief: as §2
The test system of the next assay is MCF7. In words: Concentration required to reduce proliferation of human breast adenocarcinoma (MCF-7) cell line by 50% as determined by the MTT method. The procedure, abridged:
as §2

The subject of the next assay is CRL-7065 cell line. In words: Concentration required to reduce proliferation of human foreskin fibroblasts (CRL7065) cell line by 50% as determined by the MTT method. The method in brief:
as §2

Each structure is given as a SMILES string. pIC50: −log10 of the molar value.

What is called pIC50 is the negative decadic logarithm of the IC50, by convention in mol/L. With `CCOC(=O)C1=CC2C(=O)c3ncccc3C(=O)C2C(c2ccc(N(C)C)cc2)=N1` (stereo not drawn), the pIC50 in the assay on CCRF-CEM is 5.92; with HepG2, 6.05; in the assay with DU-145, 6.00; with SK-MES-1, 6.00; in the assay with MT4, 6.05; with CCRF-SB, 6.05. Also, the results for the pIC50 in the assay on WIL2-NS, in the assay with SK-MEL-28 and with MCF7 were 5.85, 6.05 and 6.00, respectively.
As to `CCOC(=O)C1(N)CSC2=C1C(=O)c1ncccc1C2=O` (stereo not drawn), the pIC50 is 7.15 with CCRF-CEM; 6.22 in the assay on HepG2; 7.10 in the assay on DU-145; 7.00 with SK-MES-1; 7.05 with CRL-7065 cell line; 7.70 in the assay on MT4. Besides, the pIC50 with CCRF-SB is 8.00; with WIL2-NS it was 7.22; with SK-MEL-28, 6.70; in the assay with MCF7, 6.70.
As to `CCOC(=O)C1=CC2C(=O)c3cccnc3C(=O)C2C(c2ccc(N(C)C)cc2)=N1` (stereo not drawn), the pIC50 in the assay with CCRF-CEM is 5.64; in the assay with HepG2 it was 5.66; with DU-145, 5.72; with SK-MES-1, 5.74; in the assay with MT4 it was 5.70; in the assay on CCRF-SB it was 5.66. Further, the pIC50 was 5.60 in the assay on WIL2-NS, 5.72 in the assay on SK-MEL-28 and 5.80 in the assay on MCF7.
Take `CCOC(=O)C1=CC2C(=O)c3cccnc3C(=O)C2C(c2ccc(Br)cc2)=N1` (stereo not drawn): the pIC50 is 5.89 in the assay on CCRF-CEM; 5.64 with HepG2; 5.89 in the assay on DU-145; 6.30 in the assay with SK-MES-1; 5.89 in the assay on CRL-7065 cell line; 6.15 with MT4. Moreover, the negative-log IC50 (pIC50) in the assay on CCRF-SB is 6.10; in the assay with WIL2-NS, 5.68; with SK-MEL-28 it was 6.05; in the assay on MCF7, 6.22.
For the molecule `CCOC(=O)C1=CC2C(=O)c3cccnc3C(=O)C2C(c2ccccc2)=N1` (stereo not drawn), the pIC50 is 6.15 in the assay on CCRF-CEM; 6.00 in the assay on HepG2; 6.00 with DU-145; 6.52 in the assay on SK-MES-1; 6.15 in the assay with MT4; 6.22 in the assay with CCRF-SB. In addition, the pIC50 with WIL2-NS was 6.00; with SK-MEL-28, 6.10; with MCF7, 6.52.
With `CCOC(=O)C1=CC2C(=O)c3cccnc3C(=O)C2C(c2ccc(C)cc2)=N1` (stereo not drawn), the pIC50 is 6.00 in the assay on CCRF-CEM; 5.72 with HepG2; 5.72 in the assay on DU-145; 5.92 in the assay on SK-MES-1; 6.00 with MT4; 6.00 with CCRF-SB. For the same molecule, the values for the pIC50 in the assay on WIL2-NS, in the assay with SK-MEL-28 and with MCF7 were 5.60, 5.89 and 5.80, respectively.
For the molecule `CCOC(=O)C1=CC2C(=O)c3ncccc3C(=O)C2C(c2ccc(OC)cc2)=N1` (stereo not drawn), the pIC50 with CCRF-CEM was 7.00; in the assay with HepG2 it was 6.00; with DU-145, 5.82; in the assay on SK-MES-1 it was 5.80; in the assay with MT4 it was 6.40; in the assay with CCRF-SB it was 7.00. The pIC50 in the assay on WIL2-NS is 7.05; in the assay with SK-MEL-28, 6.52; with MCF7, 5.82.
`CCOC(=O)C1=CC2C(=O)c3ncccc3C(=O)C2C(c2ccccc2)=N1` (stereo not drawn): the negative logarithm of the IC50 (pIC50) in the assay on CCRF-CEM is 6.70; with HepG2, 5.70; in the assay on DU-145 it was 5.82; with SK-MES-1, 6.30; in the assay on MT4, 7.82; in the assay on CCRF-SB it was 8.00. The values for the pIC50 in the assay on WIL2-NS, in the assay with SK-MEL-28 and in the assay with MCF7 were 7.70, 6.10 and 6.30, respectively.
As to `CCOC(=O)C1=CC2C(=O)c3cccnc3C(=O)C2C(c2ccc([N+](=O)[O-])cc2)=N1` (stereo not drawn), the pIC50 with CCRF-CEM is 6.64; in the assay on HepG2, 6.30; in the assay with DU-145 it was 7.00; in the assay on SK-MES-1, 7.10; with MT4 it was 8.00; in the assay with CCRF-SB it was 7.82. The pIC50 with WIL2-NS is 7.52; with SK-MEL-28, 6.70; in the assay on MCF7, 6.70.
